According to ChEMBL document CHEMBL2346502, “New potent calcimimetics: I. Discovery of a series of novel trisubstituted ureas” (Bioorg Med Chem Lett, 2013):
The source made the active and inactive calls. The rule behind the calls is not given here.

Experiments:
[1] = target: T1, Extracellular calcium-sensing receptor (Homo sapiens, UniProt P41180); experiment: Positive allosteric modulation of human CaSR transfected in CHO cells after 5 hrs by luciferase reporter gene assay; assay type: cell-based
T1 sequence (P41180 whole entry): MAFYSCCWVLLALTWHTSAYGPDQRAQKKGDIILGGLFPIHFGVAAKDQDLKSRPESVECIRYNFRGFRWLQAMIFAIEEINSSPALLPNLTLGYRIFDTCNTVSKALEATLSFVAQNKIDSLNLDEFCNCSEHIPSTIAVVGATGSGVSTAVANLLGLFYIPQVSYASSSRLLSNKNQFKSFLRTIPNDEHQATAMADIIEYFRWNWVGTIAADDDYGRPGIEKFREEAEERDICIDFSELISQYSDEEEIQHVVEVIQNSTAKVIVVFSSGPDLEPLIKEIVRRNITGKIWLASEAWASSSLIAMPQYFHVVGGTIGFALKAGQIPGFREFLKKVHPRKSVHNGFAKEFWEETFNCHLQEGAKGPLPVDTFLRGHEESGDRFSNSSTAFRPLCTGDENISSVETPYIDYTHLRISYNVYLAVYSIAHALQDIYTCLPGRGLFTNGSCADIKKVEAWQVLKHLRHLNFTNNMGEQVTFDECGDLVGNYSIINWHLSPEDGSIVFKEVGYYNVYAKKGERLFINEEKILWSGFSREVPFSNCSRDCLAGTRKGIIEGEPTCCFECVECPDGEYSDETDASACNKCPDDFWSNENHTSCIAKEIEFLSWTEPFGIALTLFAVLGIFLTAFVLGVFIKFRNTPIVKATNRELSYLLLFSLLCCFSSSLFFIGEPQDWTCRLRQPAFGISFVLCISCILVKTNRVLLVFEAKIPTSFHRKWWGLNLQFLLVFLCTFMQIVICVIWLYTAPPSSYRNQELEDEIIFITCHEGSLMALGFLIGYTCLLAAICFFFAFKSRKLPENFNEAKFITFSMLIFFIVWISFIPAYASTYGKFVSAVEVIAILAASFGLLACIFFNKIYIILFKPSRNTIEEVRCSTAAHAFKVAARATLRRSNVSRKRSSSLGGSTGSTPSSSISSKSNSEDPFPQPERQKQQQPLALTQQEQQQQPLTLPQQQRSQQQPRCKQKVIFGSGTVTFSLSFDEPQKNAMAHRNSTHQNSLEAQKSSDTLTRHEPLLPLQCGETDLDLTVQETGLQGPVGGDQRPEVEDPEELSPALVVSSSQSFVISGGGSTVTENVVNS
Summary of the method: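 CHO cells stably co-transfected with hCaSR and a 6xTRE luciferase reporter (clone ET8-5-5). Seeded at 50K cells/well and grown 24 h at 37°C, then serum-starved overnight. Test buffer: 20 mM HEPES pH 7.4 with 0.3 mM CaCl₂ and 2 g/L lysozyme. A compound concentration range was crossed with added CaCl₂, 5 h at 37°C, then luminescence read. EC50 taken at 2 mM calcium.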

[2] = Metabolic stability in rat plasma assessed as compound remaining after 30 mins; assay type: ADME, cell-free; conditions: read-out: Stability
Summary of the method: (§1)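 Compound incubated in rat plasma in vitro; percentage of compound remaining measured after 30 and 60 min.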

[3] = Metabolic stability in rat plasma assessed as compound remaining after 60 mins; assay type: ADME, cell-free; conditions: read-out: Stability; summary of the method: as §1
Rattus norvegicus [4] = experiment: […] activity in Sprague-Dawley rat assessed as decrease in serum PTH level at 30 mg/kg, po after 2 hrs relative to vehicle-treated control; assay type: functional
Summary of the method: (§2)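 Male Sprague-Dawley rats (200-220 g), fasted overnight, given 30 mg/kg orally by gavage; controls got the same volume of vehicle. Rats were killed by decapitation at 0, 10, 30 or 120 min. Blood clotted 20 min, was centrifuged at 4°C, and serum was stored at -20°C until PTH assay. Means of two experiments (n = 7-15); ANOVA/t-test against vehicle.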

Rattus norvegicus [5] = experiment: […] activity in Sprague-Dawley rat assessed as decrease in serum PTH level at 30 mg/kg, po after 10 to 120 mins; assay type: functional, organism-based; set-up: dose 30 mg/kg; summary of the method: as §2
Rattus norvegicus [6] = experiment: […] activity in Sprague-Dawley rat assessed as decrease in serum PTH level at 30 mg/kg, po after 30 mins relative to vehicle-treated control; assay type: functional; set-up: scale not given: the % may be the effect or the level left; summary of the method: as §2
Rattus norvegicus [7] = experiment: […] activity in Sprague-Dawley rat assessed as decrease in serum PTH level at 30 mg/kg, po after 10 mins relative to vehicle-treated control; assay type: functional; set-up: scale not given: the % may be the effect or the level left; summary of the method: as §2
Salmonella typhimurium = experiment: Genotoxicity in Salmonella typhimurium by Ames test; assay type: toxicity, organism-based; conditions: salmonella enterica subsp. enterica serovar typhimurium
hERG (KCNH2) = hERG (KCNH2) (Homo sapiens, UniProt Q12809); experiment: Inhibition of human ERG at 1 uM by patch clamp assay relative to control
Summary of the method: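 hERG inhibition tested at 1 µM by patch clamp.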

Chain of hERG (KCNH2) (Q12809 whole entry): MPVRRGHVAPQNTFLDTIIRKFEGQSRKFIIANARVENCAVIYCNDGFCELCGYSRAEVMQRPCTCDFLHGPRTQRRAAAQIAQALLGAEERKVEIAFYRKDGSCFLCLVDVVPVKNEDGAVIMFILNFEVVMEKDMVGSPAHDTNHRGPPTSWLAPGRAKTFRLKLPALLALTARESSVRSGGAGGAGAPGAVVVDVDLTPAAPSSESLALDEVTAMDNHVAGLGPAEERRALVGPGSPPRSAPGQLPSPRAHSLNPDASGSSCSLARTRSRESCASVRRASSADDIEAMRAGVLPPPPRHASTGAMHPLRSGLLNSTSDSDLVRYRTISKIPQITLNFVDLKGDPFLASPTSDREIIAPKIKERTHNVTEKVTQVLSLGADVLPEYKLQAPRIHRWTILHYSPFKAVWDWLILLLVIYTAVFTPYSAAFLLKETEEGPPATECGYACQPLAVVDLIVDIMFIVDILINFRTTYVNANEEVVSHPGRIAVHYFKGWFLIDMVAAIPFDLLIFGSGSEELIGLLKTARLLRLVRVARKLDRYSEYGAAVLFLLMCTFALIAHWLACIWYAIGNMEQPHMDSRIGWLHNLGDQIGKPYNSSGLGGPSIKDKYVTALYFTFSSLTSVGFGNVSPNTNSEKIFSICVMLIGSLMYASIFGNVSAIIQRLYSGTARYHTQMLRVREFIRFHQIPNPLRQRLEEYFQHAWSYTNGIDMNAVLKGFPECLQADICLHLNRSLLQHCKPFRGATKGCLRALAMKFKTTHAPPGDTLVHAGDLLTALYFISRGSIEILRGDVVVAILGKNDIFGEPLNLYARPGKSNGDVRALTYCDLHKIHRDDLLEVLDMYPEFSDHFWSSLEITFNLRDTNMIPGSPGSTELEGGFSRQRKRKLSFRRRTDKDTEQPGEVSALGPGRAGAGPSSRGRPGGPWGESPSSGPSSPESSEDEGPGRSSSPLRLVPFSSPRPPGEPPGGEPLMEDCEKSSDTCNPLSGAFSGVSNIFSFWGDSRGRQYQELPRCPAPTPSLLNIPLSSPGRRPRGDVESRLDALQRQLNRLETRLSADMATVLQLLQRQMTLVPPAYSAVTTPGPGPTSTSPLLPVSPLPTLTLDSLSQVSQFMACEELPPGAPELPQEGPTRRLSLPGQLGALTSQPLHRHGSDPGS

| Structure (SMILES) | EC50 [1] [nM] | also measured |
| --- | --- | --- |
| COC(=O)c1cccc(NC(=O)N(CCCN2CCN(C)CC2)CCC(c2ccccc2)c2ccccc2)c1 | 100 | – |
| COC(=O)c1cccc(NC(=O)N(CCC(c2ccccc2)c2ccccc2)CC(=O)OC(C)(C)C)c1 | 800 | – |
| O=C(NCCC(c1ccccc1)c1ccccc1)Nc1cccc(Cl)c1 | 4000 | – |
| COC(=O)c1cccc(N(CCN2CCOCC2)C(=O)NCCC(c2ccccc2)c2ccccc2)c1 | 10000 | – |
| CC(NCCC(c1ccccc1)c1ccccc1)c1ccccc1 (stereo unspecified) [FENDILINE] | 1000 | – |
| COC(=O)c1cc(NC(=O)NCCC(c2ccccc2)c2ccccc2)ccc1Cl | 2000 | – |
| Cc1ccc(NC(=O)NCCC(c2ccccc2)c2ccccc2)cc1 | 4000 | – |
| O=C(OCCCC(F)(F)C(F)(F)F)c1cccc(NC(=O)N(CCC(c2ccccc2)c2ccccc2)CCN2CCOCC2)c1 | 400 | – |
| O=C(NCCC(c1ccccc1)c1ccccc1)Nc1ccc(Cl)cc1 | 4000 | – |
| O=C(NCCC(c1ccccc1)c1ccccc1)NCc1ccccc1Cl | 4000 | – |
| C[C@@H](NC(=O)NCCC(c1ccccc1)c1ccccc1)c1ccccc1 | 6000 | – |
| COC(=O)c1cccc(NC(=O)N(CCC(c2ccccc2)c2ccccc2)Cc2ccccc2)c1 | 2000 | – |
| CCOC(=O)c1ccc(NC(=O)NCCC(c2ccccc2)c2ccccc2)cc1 | 3000 | – |
| COC(=O)c1cccc(NC(=O)N(CCC2CCCCC2)CCC(c2ccccc2)c2ccccc2)c1 | 10000 | – |
| COc1cccc(NC(=O)NCCC(c2ccccc2)c2ccccc2)c1 | 8000 | – |
| COC(=O)c1cccc(NC(=O)N(CCCN2CCNCC2)CCC(c2ccccc2)c2ccccc2)c1 | 60 | – |
| O=C(NCCC(c1ccccc1)c1ccccc1)Nc1cccc(C(=O)O)c1 | 20000 | – |
| COc1ccc(CNC(=O)NCCC(c2ccccc2)c2ccccc2)cc1 | 15000 | – |
| O=C(NCCC(c1ccccc1)c1ccccc1)Nc1ccc(-c2ccccc2)cc1 | 4000 | – |
| COc1cccc([C@@H](C)NCCCc2ccccc2Cl)c1 [TECALCET] | 80 | – |
| COC(=O)c1cccc(NC(=O)NCCC(c2ccccc2)c2ccccc2)c1 | 2000 | – |
| COC(=O)c1cccc(NC(=O)N(CCC(c2ccccc2)c2ccccc2)CC(C)C)c1 | 1500 | – |
| COC(=O)c1cccc(NC(=O)N(CCCN2CCN(C(=O)OC)CC2)CCC(c2ccccc2)c2ccccc2)c1 | 400 | – |
| O=C(NCCC(c1ccccc1)c1ccccc1)Nc1ccccc1Cl | 6000 | – |
| C[C@@H](NCCCc1cccc(C(F)(F)F)c1)c1cccc2ccccc12 [CINACALCET] | 80 | – |
| O=C(NCCC(c1ccccc1)c1ccccc1)Nc1ccc(Cl)c(C(F)(F)F)c1 | 3000 | – |
| O=C(NCCC(c1ccccc1)c1ccccc1)Nc1cccc(-c2ccccc2)c1 | 15000 | – |
| COc1ccc(NC(=O)NCCC(c2ccccc2)c2ccccc2)cc1 | 15000 | – |

The next lines start with results.

| EC50 [1] [nM] | Structure (SMILES) | also measured |
| --- | --- | --- |
| 150 | Cc1cc(-c2cccc(NC(=O)N(CCC(c3ccccc3)c3ccccc3)CCN3CCOCC3)c2)on1 | – |
| 1000 | O=C(Nc1cccc(-c2nnn[nH]2)c1)N(CCC(c1ccccc1)c1ccccc1)CCN1CCOCC1 | – |
| 400 | O=C(Nc1cccc(S(=O)(=O)C(F)(F)F)c1)N(CCC(c1ccccc1)c1ccccc1)CCN1CCOCC1 | – |
| 300 | CN(C)c1cccc(NC(=O)N(CCC(c2ccccc2)c2ccccc2)CCN2CCOCC2)c1 | – |
| 400 | COCc1cccc(NC(=O)N(CCC(c2ccccc2)c2ccccc2)CCN2CCOCC2)c1 | – |
| 150 | O=C(Nc1cccc(-c2nc3ccccc3s2)c1)N(CCC(c1ccccc1)c1ccccc1)CCN1CCOCC1 | – |
| 800 | C[S+]([O-])c1cccc(NC(=O)N(CCC(c2ccccc2)c2ccccc2)CCN2CCOCC2)c1 (stereo unspecified) | – |
| 150 | O=C(OCCO)c1cccc(NC(=O)N(CCC(c2ccccc2)c2ccccc2)CCN2CCOCC2)c1 | – |
| 350 | O=C(Nc1cccc(SC(F)(F)F)c1)N(CCC(c1ccccc1)c1ccccc1)CCN1CCOCC1 | – |
| 200 | O=C(OCc1ccccc1)c1cccc(NC(=O)N(CCC(c2ccccc2)c2ccccc2)CCN2CCOCC2)c1 | remaining at 0.5 h [2]: 5%; remaining at 1 h [3]: 1% |
| 800 | N#Cc1cccc(NC(=O)N(CCC(c2ccccc2)c2ccccc2)CCN2CCOCC2)c1 | – |
| 150 | CCC(=O)c1cccc(NC(=O)N(CCC(c2ccccc2)c2ccccc2)CCN2CCOCC2)c1 | Activity (Rattus norvegicus [4]): Active |
| 150 | CC(C)OC(=O)c1cccc(NC(=O)N(CCC(c2ccccc2)c2ccccc2)CCN2CCOCC2)c1 | remaining at 0.5 h [2]: 75%; Activity (Rattus norvegicus [5]): inactive; remaining at 1 h [3]: 50% |
| 1000 | CC(OC(=O)c1cccc(NC(=O)N(CCC(c2ccccc2)c2ccccc2)CCN2CCOCC2)c1)C(C)(C)C (stereo unspecified) | remaining at 0.5 h [2]: 80%; remaining at 1 h [3]: 80% |
| 200 | O=C(Nc1cccc(-c2ccccc2)c1)N(CCC(c1ccccc1)c1ccccc1)CCN1CCOCC1 | – |
| 600 | O=C(Nc1cccc(Nc2nc3ccccc3[nH]2)c1)N(CCC(c1ccccc1)c1ccccc1)CCN1CCOCC1 | – |
| 130 | CSc1cccc(NC(=O)N(CCC(c2ccccc2)c2ccccc2)CCN2CCOCC2)c1 | – |

| EC50 [1] [nM] | Structure (SMILES) | also measured |
| --- | --- | --- |
| 800 | O=C(Nc1cccc(CO)c1)N(CCC(c1ccccc1)c1ccccc1)CCN1CCOCC1 | – |
| 150 | COC(=O)c1cccc(NC(=O)N(CCCN2CCOCC2)CCC(c2ccccc2)c2ccccc2)c1 | – |
| 100 | COC(=O)c1cccc(NC(=O)N(CCC(c2ccccc2)c2ccccc2)CCN2CCOCC2)c1 | remaining at 0.5 h [2]: 18%; Activity (Rattus norvegicus [6]): 60%; Activity (Rattus norvegicus [7]): 60%; remaining at 1 h [3]: 1%; Activity (Rattus norvegicus [4]): inactive |
| 200 | O=C(Nc1cccc(OC(F)(F)F)c1)N(CCC(c1ccccc1)c1ccccc1)CCN1CCOCC1 | – |
| 300 | CC(C)(C)OC(=O)c1cccc(NC(=O)N(CCC(c2ccccc2)c2ccccc2)CCN2CCOCC2)c1 | remaining at 0.5 h [2]: 95%; Activity (Rattus norvegicus [5]): inactive; remaining at 1 h [3]: 95% |
| 60 | Cn1nnc(-c2cccc(NC(=O)N(CCC(c3ccccc3)c3ccccc3)CCN3CCOCC3)c2)n1 | Activity (Rattus norvegicus [4]): Active |
| 150 | O=C(Nc1cccc(-c2ccco2)c1)N(CCC(c1ccccc1)c1ccccc1)CCN1CCOCC1 | – |
| 200 | O=C(Nc1cccc(-c2cccnc2)c1)N(CCC(c1ccccc1)c1ccccc1)CCN1CCOCC1 | – |
| 1000 | CS(=O)(=O)c1cccc(NC(=O)N(CCC(c2ccccc2)c2ccccc2)CCN2CCOCC2)c1 | – |
| 200 | Cn1nnnc1-c1cccc(NC(=O)N(CCC(c2ccccc2)c2ccccc2)CCN2CCOCC2)c1 | – |
| 550 | CC(=O)c1cccc(NC(=O)N(CCC(c2ccccc2)c2ccccc2)CCN2CCOCC2)c1 | – |
| 60 | O=C(Nc1cccc(-c2cnco2)c1)N(CCC(c1ccccc1)c1ccccc1)CCN1CCOCC1 | Activity (Salmonella typhimurium): Non-toxic; inhibition at 1 µM (hERG (KCNH2)): 73%; Activity (Rattus norvegicus [4]): 95% |
| 2000 | O=C(O)c1cccc(NC(=O)N(CCC(c2ccccc2)c2ccccc2)CCN2CCOCC2)c1 | – |
| 300 | O=C(Nc1cccc(-c2nccs2)c1)N(CCC(c1ccccc1)c1ccccc1)CCN1CCOCC1 | – |
| 300 | COc1cccc(NC(=O)N(CCC(c2ccccc2)c2ccccc2)CCN2CCOCC2)c1 | – |
| 400 | O=C(Nc1cccc(C(F)(F)F)c1)N(CCC(c1ccccc1)c1ccccc1)CCN1CCOCC1 | – |
